Screens from PubChem.
Compounds with a hit are over-represented: about 4% of the library has one in this group of screens.
FAK inh: inhibitors of human focal adhesion kinase; Q05397; inhibition, %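 (tested at 7 µM)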; biochemical FAK kinase activity assay; actives 0.84% (n = 97,000); in the data active = inhibition above about 19%
ERb coact inh: ER-beta (human) coactivator binding inhibition; Q92731; TR-FRET ER-beta LBD / SRC1-Cy5 peptide binding; receptor agonist-loaded with 1 µM estradiol; inhibition, % at 25.6 µM; actives 1.3% (n = 86,000);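 active = compounds whose percent inhibition of the receptor-coactivator binding signal exceeds about 50% in the single-dose screen, limit read from the data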
ERa SRC1 inh: blocks coactivator binding to human estrogen receptor alpha; P03372; TR-FRET ER-alpha LBD / SRC-1 peptide, estradiol-bound; inhibition, % at 25.6 µM; actives 1.7% (n = 86,000); AID 629; in the data active = inhibition above about 50%
Target sequence (P03372 whole entry, looked up, the tested form may be a part): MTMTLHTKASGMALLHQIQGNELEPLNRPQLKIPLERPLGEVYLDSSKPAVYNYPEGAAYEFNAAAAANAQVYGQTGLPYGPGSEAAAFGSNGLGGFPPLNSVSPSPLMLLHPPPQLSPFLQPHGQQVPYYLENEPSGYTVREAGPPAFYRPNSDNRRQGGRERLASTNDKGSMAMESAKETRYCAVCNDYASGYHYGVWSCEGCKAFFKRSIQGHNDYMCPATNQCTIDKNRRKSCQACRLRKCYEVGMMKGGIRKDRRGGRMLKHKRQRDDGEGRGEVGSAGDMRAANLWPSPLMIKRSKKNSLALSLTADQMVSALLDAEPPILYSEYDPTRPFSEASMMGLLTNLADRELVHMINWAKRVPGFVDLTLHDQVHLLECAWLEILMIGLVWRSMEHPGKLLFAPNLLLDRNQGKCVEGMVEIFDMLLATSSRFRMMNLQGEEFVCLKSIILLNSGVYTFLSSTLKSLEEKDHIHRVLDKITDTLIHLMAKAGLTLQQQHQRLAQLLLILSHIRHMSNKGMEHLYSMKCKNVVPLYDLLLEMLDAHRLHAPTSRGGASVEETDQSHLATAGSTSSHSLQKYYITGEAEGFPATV
ERa coact pot: ER-alpha (human) coactivator binding potentiation; P03372; AID 639; coactivator binding (% of control), % at 25.6 µM; actives 1.3% (n = 86,000); TR-FRET ERalpha-LBD/SRC-Cy5 coactivator binding, 2 h; 100 = basal binding, no effect; in the data active = activity above about 200%;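 note: binding measured in presence of low estradiol as agonist stimulus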
Smad3 inh: inhibitors of human Smad3 transcription factor binding. P84022. TR-FRET Smad3/Dy647-FoxH1 peptide binding, europium anti-His. inhibition, % at 25 µM. actives 0.29% (n = 88,000);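 active = compounds that reduce the energy-transfer binding signal between the protein and its labelled peptide by more than half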
HIV Rev-RRE inh: HIV Rev-RRE protein-RNA interaction inhibition. P05866. Rev peptide-RRE RNA binding, FRET. inhibition, % at 8 µM. actives 0.79% (n = 97,000). AID 704;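 active = inhibition above the screen-wide mean plus 3 SD, cut at about 35% in these data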
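Test system: Cy5-tagged RRE RNA duplex with fluorescein-tagged Rev peptide | Read-out: % inhibition of FRET ratio versus controls | Probe or stimulus: Labelled Rev peptide | Incubation: 5 min RNA-compound premix plus 15 min binding step, 25 °C | Technique: FRET fluorescence readout | Benchmarks: DMSO low control, neomycin B high control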
A number is an active result; n = inactive; x = no result shown; [ ] = dose if it differs, or a comment.

SMILES | FAK inh | ERb coact inh | ERa SRC1 inh | ERa coact pot | Smad3 inh | HIV Rev-RRE inh
COc1ccc(N2Cc3cccc(C(=O)O)c3C2=O)cc1 | n | 64.9 | 64.1 | n | n | n
C[C@H](CCC(=O)O)[C@H]1CC[C@@]2(C)[C@@H]3C(=O)C[C@H]4C(C)(C)[C@@H](O)CC[C@]4(C)[C@H]3C(=O)C[C@]12C | x | x | x | x | n | x
COc1ccc(CNc2oc(COc3ccccc3Cl)nc2C#N)cc1 | n | n | n | 227.9[fluorescence artefact?] | n | n
Nc1ccc2c3c(cccc13)CC2 | n | x | x | x | x | 47
O=[N+]([O-])c1ccccc1-c1ccc(/C=N/n2cnnc2)o1 | n | x | x | x | x | n
O=C(NC(=O)c1ccc(Cl)cc1)Nc1cc(N2CCCCC2)ncn1 | n | 65[fluorescence artefact?] | 72[fluorescence artefact?] | 243 | n | n
c1ccc(-c2cc(-c3nn4c(-c5ccco5)nnc4s3)c3ccccc3n2)cc1 | n | 54.0[fluorescence artefact?] | 69.6[fluorescence artefact?] | n | n | n
COc1ccc2ccc3c(c2c1)N=CC1(O3)N(C)c2ccccc2C1(C)C (stereo not given) | n | n | n | n | n | n
O[C@@H]1[C@@H](OCc2ccccc2)OC[C@H](O)[C@H]1O | x | x | x | x | n | x
O=c1/c(=C/c2ccccn2)sc2nc3ccccc3n12 | n | n | 90[fluorescence artefact?] | n | n | n
Fc1ccc(CSc2nnc(Cc3sc(-c4ccccc4)nc3-c3ccccc3)o2)cc1 | n | n | n | 274[fluorescence artefact?] | n | n
CCn1c2ccccc2c2cc(C3N=C(N)Nc4nc5ccccc5n43)ccc21 (stereo not given) | n | n | n | 277[fluorescence artefact?] | n | n
CNc1nc(C)c(C(=O)c2ccc(Cl)cc2)s1 | n | x | x | x | x | n
Cc1ccc(-c2nnc(N3CCN(C(=O)CN4C(=O)c5ccccc5C4=O)CC3)c3ccccc23)cc1 | n | n | 58 | n | n | n
CCCCc1cc2c(c(NC(=O)CC)n1)c(=O)oc1ccccc12 | n | n | 61.8[fluorescence artefact?] | n | n | n
COc1ccc(N=Nc2nc3ccc(Br)cc3n2C)cc1 | n | x | x | x | x | 101[fluorescence artefact?]
Oc1ccc2ccccc2c1C=Nc1cc(C(F)(F)F)ccc1N1CCCC1 | n | x | x | x | x | n
CCC(C)n1c(=O)c(C(=O)Nc2ccccc2S(N)(=O)=O)c(O)c2ccccc21 (stereo not given) | x | n | n | 208 | n | x
OC(CN1CCN(c2ccccc2)CC1)Cn1c2ccccc2c2ccccc21 (stereo not given) | n | n | n | 270[fluorescence artefact?] | n | n
O=C(O)[C@H]1CC=CC[C@@H]1C(=O)Nc1cccc(O)c1 | x | x | x | x | n | x
COc1cc(OC)cc(-n2c3nc4ccccc4nc3c3c(=O)n(CC4CCCO4)cnc32)c1 (stereo not given) | x | n | 57[fluorescence artefact?] | n | n | x
Nc1nc(SCc2ccc(Cl)cc2)[nH]c(=O)c1-c1ccccc1 | n | n | n | n | n | n
O=C(O)C[n+]1ccccc1 | x | x | x | x | n | x
CC[C@H](C(=O)c1cccs1)C(O)(C(F)(F)F)C(F)(F)F | x | x | x | x | n | x
Cc1ccc2nc(NC(=O)CSCc3ccccc3)sc2c1 | n | 85[fluorescence artefact?] | n | n | n | n
SMILES | FAK inh | ERb coact inh | ERa SRC1 inh | ERa coact pot | Smad3 inh | HIV Rev-RRE inh
C[C@H](CCC(=O)NN)[C@@H]1CC[C@@H]2[C@H]3CC[C@H]4C[C@@H](O)CC[C@]4(C)[C@@H]3CC[C@]21C | x | x | x | x | n | x
Nc1c(S(N)(=O)=O)cc(S(N)(=O)=O)cc1S(N)(=O)=O | x | x | x | x | n | x
c1ccc(CSc2nnc(Cc3ccccn3)o2)cc1 | n | n | n | n | n | n
CC(=Nc1ccc(C)cc1)c1sc2ccccc2c1O | n | n | n | n | n | 44
CCOC(=O)c1c(N)sc2c(NC(C)=O)cccc12 | n | n | n | n | n | n
Cc1ccc(SCC(=O)Nc2ccc(-c3nnc(-c4ccco4)o3)cc2)cc1 | n | x | x | x | x | n
CCOC(=O)Cc1csc(NC(=O)c2ccc(Cl)nc2)n1 | n | n | n | n | n | 41
Cc1ccc(S(=O)(=O)CCSc2nc(C)cc(C(F)(F)F)c2C#N)cc1 | n | n | n | n | n | 64.2
O=C(Nc1ccc(N2CCCC2)cc1)c1cccc(F)c1 | n | 55[fluorescence artefact?] | n | n | n | n
Cc1noc(C)c1C(=O)N1CCN(Cc2ccccc2)CC1 | n | n | n | n | n | n
CCn1c(C(=O)N2CCCC(C(=O)NCCCc3ccccc3)C2)cc2sccc21 (stereo not given) | n | 80[fluorescence artefact?] | n | n | n | n
N#Cc1ccc(C(=O)Nc2ccc(N3CCN(C(=O)c4ccco4)CC3)cc2)c(F)c1 | n | n | n | n | n | n
CN(C)CC(C)(C)CN1c2ccccc2Sc2ccccc21 | x | x | x | x | n | x
CCOC(=O)C1=NN(c2cccc(Cl)c2)C2=NC(C)=C(C(=O)OC)C(c3cccs3)N12 (stereo not given) | n | n | n | n | n | n
Nc1ccc2oc(-c3ccc4nc[nH]c4c3)nc2c1 | n | n | 77.0[fluorescence artefact?] | n | n | n
CCOC(=O)NC(=O)CSc1nc(C)cc(C(F)(F)F)c1C#N | n | n | n | n | n | 41.6
O=C(COc1ccc(Cl)cc1)Nc1nc(-c2ccc(S(=O)(=O)N3CCOCC3)cc2)cs1 | n | n | n | 274.5[fluorescence artefact?] | n | n
N#Cc1c(OCC(=O)c2ccccc2)nc2c(c1-c1ccco1)CCc1ccccc1-2 | n | n | n | 230 | n | n
O=[N+]([O-])c1ccc(NN=C2c3ccccc3Cc3ccccc32)c([N+](=O)[O-])c1 | x | x | x | x | n | x
CCCNC(=O)Cn1nc(C(F)(F)F)c2c1CCCC2 | n | n | n | n | n | n
Cc1cccc(-c2c3c(=O)n(C)c(=O)n(C)c3c3nnc4ccccc4n23)c1 | n | x | x | x | x | 48.7
COc1ccc(Cc2nnc(NC(=O)CSc3ccccc3)s2)cc1 | n | x | x | x | x | n
O=C(NCCc1csc(-c2ccc(C(F)(F)F)cc2)n1)c1cccs1 | n | n | n | n | n | n
Nc1c(C(O)(C(F)(F)F)C(F)(F)F)ccc2ccccc12 | n | n | n | 286[fluorescence artefact?] | n | n
CCNC(=O)n1nccc1C(C)Oc1ccccc1 (stereo not given) | n | x | x | x | x | n
CCC(C)NC(=O)C1c2ccccc2C(=O)N(c2ccc(OC)cc2)C1c1ccc(OC)cc1 (stereo not given) | n | n | n | n | n | n
COc1ccc(OCCn2cc(/C(N)=N/O)c3ccccc32)cc1 | n | n | n | n | n | n
C/C(Nc1ccccc1)=C(/C#N)C(N)=O | n | n | n | n | 95.6[fluorescence artefact?] | n
